Screening results: PubChem, several laboratories
EBNA-1 inhibitor = blocks EBNA-1 binding to DNA. EBNA-1 DNA binding, fluorescence polarization. inhibition, % at 14.8 µM. 300,000 tested, 0.34% active. AID 1950; in the data active = inhibition above about 28%
ZTA counter = ZTA (EBV) inhibition in EBNA-1 counter-screen. P03206. ZTA-DNA binding, fluorescence polarization. inhibition, % at 11 µM. 320,000 tested, 0.15% active. AID 2234; in the data active = inhibition above about 33%
Target sequence (P03206 whole entry, looked up): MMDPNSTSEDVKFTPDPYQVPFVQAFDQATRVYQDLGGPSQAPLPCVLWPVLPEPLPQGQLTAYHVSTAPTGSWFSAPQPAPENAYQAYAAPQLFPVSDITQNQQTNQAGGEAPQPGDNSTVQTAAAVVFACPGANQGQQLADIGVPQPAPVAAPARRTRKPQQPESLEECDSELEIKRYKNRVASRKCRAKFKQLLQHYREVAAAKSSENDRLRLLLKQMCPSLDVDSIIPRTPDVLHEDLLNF
UBC13 inh = inhibitors of human UBC13 polyubiquitin chain formation | 330,000 tested, 0.47% active | inhibition, % at 20 µM | P61088 | TR-FRET; in the data active = inhibition above about 45%, passing the limit was not always enough
Target sequence (P61088 whole entry, looked up): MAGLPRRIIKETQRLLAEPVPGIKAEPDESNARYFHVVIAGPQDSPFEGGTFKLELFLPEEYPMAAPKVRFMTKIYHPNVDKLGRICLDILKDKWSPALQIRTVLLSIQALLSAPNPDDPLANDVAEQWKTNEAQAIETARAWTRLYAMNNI
PfGluPho inh = PfG6PD (Plasmodium falciparum) enzyme inhibition | inhibition, % at 20 µM | PfGluPho enzyme, NADPH resazurin-diaphorase fluorescence | 350,000 tested, 0.78% active;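 active = inhibition reaching at least a set limit at 20 µM in the primary screen, cut at about 59% in these data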;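 also: 0% = DMSO wells with substrate and 100% = DMSO wells lacking glucose-6-phosphate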
Apaf1 inhib = inhibitors of human Apaf-1 apoptosome | O14727 | reconstituted apoptosome caspase-3 activity, DEVD-Rh110 fluorescence | inhibition, % at 20 µM | 330,000 tested, 0.71% active | AID 489030; active = inhibition of at least 40% at 20 µM;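 also: plate controls were DMSO wells for no effect and DEVD-CHO caspase inhibitor wells for full effect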
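System – cell-free apoptosome with Apaf-1, procaspase-3 and caspase-9 · Buffer or medium – pH 7.5 Hepes buffer with CHAPS, BSA, DTT · Also added – cytochrome c with DEVD-Rh110 · Times – 30 min compound preincubation, 50 min activation, room temperature · Technique – Rh110 fluorescence intensity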
M18AAP inhibitor = PfM18AAP enzyme inhibition | recombinant PfM18AAP, H-Glu-NHMec fluorogenic cleavage | inhibition, % at 7.35 µM | AID 1822 | 290,000 tested, 1.2% active;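 active = inhibition above the campaign mean inhibition over all tested compounds plus 3 SD, cut at about 28% in these data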;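 also: 0% = plate median of test compound wells and 100% = 2 mM ZnCl2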
Apaf-1 inh conf = confirmation of Apaf-1 inhibitors; shares compounds with Apaf1 inhib; reconstituted apoptosome, caspase-3 DEVD-Rh110 fluorescence; inhibition, % at 20 µM; 1,800 tested, 25% active; AID 504614;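 active = mean inhibition of at least 40% at 20 µM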;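 also: plate controls were DMSO wells for no effect and DEVD-CHO caspase inhibitor control wells for full effect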
Rh110 interf inh = Rh110 signal interference in Apaf-1 inhibitor counter-screen | shares compounds with Apaf1 inhib | AID 504615 | Rh110 fluorescence interference, quenched caspase reaction | 1,800 tested, under 10 active | activation (fluorescence interference), % at 20 µM;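 active = signal rise of 40% or more at 20 µM, treated as a fluorescence artifact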
Apaf1 inh interf = counter-screen for Apaf-1 inhibitors: fluorescence interference, dose response. shares compounds with Apaf1 inhib. fluorescence interference counterscreen, Apaf-1 assay format. IC50, µM. 460 tested, under 10 active. AID 588538; call rule not given here
An asterisk follows results filed as active. The list is not random: actives were taken first. Their share in the collection is about 2.9%.

How did O=[N+]([O-])c1ccc(-c2ccc(S(=O)(=O)NCCN3CCCC3)cc2)cc1 do in these assays?
EBNA-1 inhibitor: 0.9; ZTA counter: 11.1; UBC13 inh: 15.0; PfGluPho inh: -6.0; Apaf1 inhib: 14.7; M18AAP inhibitor: -0.5

Results for CCOc1ccccc1NC(=O)C(OC(=O)c1ccc(CC)cc1)c1ccccc1 (stereo unspecified) ?
EBNA-1 inhibitor: 5.1; ZTA counter: 9.3; UBC13 inh: 21.7; PfGluPho inh: 24.3; Apaf1 inhib: 21.3; M18AAP inhibitor: 2.5

How did O=C(O)c1cccc(NC2=C(n3nnc4ccccc43)C(=O)c3ccccc3C2=O)c1 do in these assays?
EBNA-1 inhibitor: 4.4; ZTA counter: 0.0; UBC13 inh: -42.2; PfGluPho inh: 20.1; Apaf1 inhib: 58.2*; M18AAP inhibitor: -6.7; Apaf-1 inh conf: 64.4*; Rh110 interf inh: 7.0; Apaf1 inh interf: >100

Results for Cc1ccc(NC(=O)C2CCCN2C(=O)NC2CCCCC2)cc1 (stereo unspecified) ?
EBNA-1 inhibitor: 3.0; ZTA counter: 26.2; UBC13 inh: 0.1; PfGluPho inh: 0.4; Apaf1 inhib: 1.1; M18AAP inhibitor: -10.8

How did Cc1ccc(/C=N/Nc2ccc3ccccc3n2)o1 do in these assays?
EBNA-1 inhibitor: 1.9; ZTA counter: -5.0; UBC13 inh: -9.9; PfGluPho inh: 42.0; Apaf1 inhib: -2.1; M18AAP inhibitor: 13.7

Results for COc1ccc(NC(=O)[C@@H](NC(=O)N2C[C@H]3C[C@@H](C2)c2cccc(=O)n2C3)C(C)C)cc1OC ?
EBNA-1 inhibitor: 3.2; ZTA counter: -3.7; UBC13 inh: -2.3; PfGluPho inh: -1.7; Apaf1 inhib: 61.7*; M18AAP inhibitor: 0.5; Apaf-1 inh conf: 7.4; Rh110 interf inh: 1.1

How did CCC(CO)Oc1cc(NCc2cc(C)cc(C)c2)c2ncn(C(C)C)c2c1 (stereo unspecified) do in these assays?
UBC13 inh: 6.4; PfGluPho inh: 11.4; Apaf1 inhib: 35.9

What do the screens show for `Nc1ccc(C(=O)Oc2ccc([N+](=O)[O-])cc2)cc1`?
EBNA-1 inhibitor: -23.0; ZTA counter: 2.8; UBC13 inh: -3.3; PfGluPho inh: -5.1; Apaf1 inhib: 2.1; M18AAP inhibitor: 6.0

What do the screens show for `Cc1cc(OCC(O)CNC(C)(C)C)ccc1Cl` (stereo unspecified)?
EBNA-1 inhibitor: 1.7; ZTA counter: 1.6; UBC13 inh: 2.4; PfGluPho inh: -5.2; Apaf1 inhib: 4.1; M18AAP inhibitor: 2.1

Results for Cc1ccc(-c2csc(NC(=O)N3CCOCC3)n2)cc1 ?
EBNA-1 inhibitor: -3.5; ZTA counter: 12.7; UBC13 inh: 4.2; PfGluPho inh: 2.8; Apaf1 inhib: 7.0; M18AAP inhibitor: 0.7

How did O=C1OC(Nc2ccc3ncccc3c2)c2ccccc21 (stereo unspecified) do in these assays?
EBNA-1 inhibitor: -1.7; ZTA counter: 12.7; UBC13 inh: -37.6; PfGluPho inh: 55.1; Apaf1 inhib: 82.1*; M18AAP inhibitor: 4.6; Apaf-1 inh conf: 77.7*; Rh110 interf inh: 0.4; Apaf1 inh interf: >100

What do the screens show for `CC(C)(C)N1C(=O)Cc2c1nc(N)c1c(N)nc(N3CCCCC3CO)c(C#N)c21` (stereo unspecified)?
EBNA-1 inhibitor: -3.4; ZTA counter: -6.7; UBC13 inh: -51.2; PfGluPho inh: 88.8*; Apaf1 inhib: 98.7*; M18AAP inhibitor: 13.8; Apaf-1 inh conf: 21.1; Rh110 interf inh: 2.7

How did Cc1ccc(OCC(=O)O)c(O)c1 do in these assays?
PfGluPho inh: -4.0

What do the screens show for `O=C(CCC(=O)OCC(=O)c1ccc(C(F)(F)F)cc1)OCC(=O)c1ccc(C(F)(F)F)cc1`?
EBNA-1 inhibitor: -10.0; ZTA counter: -6.9; UBC13 inh: -12.7; PfGluPho inh: -5.9; Apaf1 inhib: -17.1; M18AAP inhibitor: -2.3

Results for CC[C@]12c3[nH]c4ccc(OC)cc4c3CCN1C(=O)C(CC(=O)NCc1ccco1)C[C@@H]2C(=O)N1CCN(C(=O)c2ccco2)CC1 (stereo partly specified) ?
PfGluPho inh: 15.0; Apaf1 inhib: 3.6

What do the screens show for `Cc1ccc(NC(=O)c2ccccc2SCC(=O)N2CCCC2)cc1S(=O)(=O)N(C)C`?
EBNA-1 inhibitor: 6.1; ZTA counter: -0.3; UBC13 inh: 25.8; PfGluPho inh: 13.0; Apaf1 inhib: 8.4; M18AAP inhibitor: 4.3

Results for COc1ccc(OC)c(Nc2cc3ccccc3c(=O)[nH]2)c1 ?
EBNA-1 inhibitor: -18.4; ZTA counter: -2.5; UBC13 inh: -102.1; PfGluPho inh: 36.1; Apaf1 inhib: 96.8*; Apaf-1 inh conf: 94.4*; Rh110 interf inh: 5.1; Apaf1 inh interf: >100

How did Cc1ccc2[nH]c3c(c2c1)CN(C(=O)CN1CCN(c2cccc(C)c2C)CC1)CC3 do in these assays?
EBNA-1 inhibitor: 0.5; ZTA counter: 12.6; UBC13 inh: 1.9; PfGluPho inh: 19.8; Apaf1 inhib: 42.6*; M18AAP inhibitor: 7.1; Apaf-1 inh conf: 18.8; Rh110 interf inh: 6.4

Results for COCCn1c(SCC(=O)NNC(=O)c2cc(Cl)ccc2OC)nnc1-c1ccncc1 ?
ZTA counter: 8.7; UBC13 inh: 35.1; PfGluPho inh: -8.9; Apaf1 inhib: 48.7*; Apaf-1 inh conf: 36.5; Rh110 interf inh: 11.4

Results for CC(=O)NC1=C(NC2CCS(=O)(=O)C2)C(=O)c2ccccc2C1=O (stereo unspecified) ?
EBNA-1 inhibitor: 2.5; ZTA counter: 15.9; UBC13 inh: -44.5; PfGluPho inh: -2.8; Apaf1 inhib: 40.8*; M18AAP inhibitor: 4.5; Apaf-1 inh conf: 21.3; Rh110 interf inh: -5.6

Results for COc1ccc(-c2cc(=O)n(-c3ccc([N+](=O)[O-])cc3)[nH]2)cc1 ?
EBNA-1 inhibitor: -2.1; ZTA counter: 13.5; UBC13 inh: -37.5; PfGluPho inh: 16.7; Apaf1 inhib: 64.8*; M18AAP inhibitor: 6.8; Apaf-1 inh conf: 14.3; Rh110 interf inh: 4.2

What do the screens show for `COc1ccc(C(=O)NCc2nnc(SCC(=O)Nc3cc(Cl)ccc3OC)o2)cc1`?
EBNA-1 inhibitor: -4.9; ZTA counter: -1.3; UBC13 inh: 3.3; PfGluPho inh: -8.8; Apaf1 inhib: -1.6; M18AAP inhibitor: 4.4

How did COc1ccc(-n2nc3cc(N)c(Br)cc3n2)cc1 do in these assays?
EBNA-1 inhibitor: 5.6; ZTA counter: -1.5; UBC13 inh: 2.6; PfGluPho inh: -26.1; Apaf1 inhib: 69.1*; M18AAP inhibitor: 7.3; Apaf-1 inh conf: 4.1; Rh110 interf inh: 4.2

What do the screens show for `CCC(C)c1ccccc1N1CC(C(=O)N2CCN(S(=O)(=O)c3cccc([N+](=O)[O-])c3)CC2)CC1=O` (stereo unspecified)?
UBC13 inh: -6.9; PfGluPho inh: 9.2; Apaf1 inhib: 10.4
